Reference: the RNAGym collection of RNA variant scans (doi:10.1101/gad.245936.114)
Fewer inactive variants are shown than the library holds.

B1: tRNA (parent)
chain: CUCUCGGUAGCCAAGUUGGUUUAAGGCGCAAGACUUUAAUUUAUCACUACGAAAUCUUGAGAUCGGGCGUUCGACUCGCCCCCGGGAGAUUUUUUCCUCGAGCAA

Variants of: B1
Assay: nonsense suppression (GFP-seq) (ratio to wild type); higher = more function; SUP4oc tRNA, yeast GFP reporter sort-seq
Summary of the method: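 To measure nonsense suppression, tRNA variants from a library carrying ~3% random mutations were integrated into the yeast genome alongside RFP and a GFP ochre reporter under galactose control. Growth took place in raffinose/galactose medium supplemented with 80 mg/L adenine, followed by sorting into GFP/RFP bins and Illumina sequencing of each bin (phred ≥30). For each variant with ≥100 reads and ≥30 cells, the bin median GFP/RFP values were weighted by its estimated cell share per bin and referenced to the unmutated parent tRNA.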
U17G A31G gave a nonsense suppression of 1.15. U17A U20G G32A G61A C80U showed a nonsense suppression of no more than 0.026. For U16C C81G, the nonsense suppression was no more than 0.026. In the case of U16C C81U, the nonsense suppression is reported as 1.16. With U17C A30G the nonsense suppression was 0.326. With U17C A30U the nonsense suppression was 0.16. In the case of G18U C82U G86C, the nonsense suppression is reported as no more than 0.026. Variant G18A A87G has a nonsense suppression of 0.036. For U17C A24C, the nonsense suppression was 0.276. U17C A24G gave a nonsense suppression of 0.0323. For U17C G19A C27G, the nonsense suppression was no more than 0.026. Variant U16C A31G has a nonsense suppression of 1.07. In the case of U17C U22C A60G, the nonsense suppression is reported as 0.348. U17G G19C U21A U57A G78U gave a nonsense suppression of no more than 0.026. Variant U17A U21C G85A has a nonsense suppression of 1.06. For U17A G61C, the nonsense suppression was 0.665. Variant U17A G61A has a nonsense suppression of 0.83. U16G G85U showed a nonsense suppression of 1.06. Variant U16G G85C has a nonsense suppression of 0.0285. In the case of U16A G65A G66A, the nonsense suppression is reported as no more than 0.026. In the case of G15C G19C, the nonsense suppression is reported as no more than 0.026. Variant G18U U20G G65C G66C has a nonsense suppression of no more than 0.026. With U16G G25C U55G the nonsense suppression was no more than 0.026. Work on G15A A24G C29G A60C yielded a nonsense suppression of no more than 0.026. For G18C G88A, the nonsense suppression was 0.135. U17C C68A C82U gave a nonsense suppression of no more than 0.026. Work on U17C G28C A54U yielded a nonsense suppression of 0.219. In the case of U17A A33C U76C C79A C80U, the nonsense suppression is reported as no more than 0.026. For U16C A31G U57C, the nonsense suppression was 0.922. In the case of U17C C29A G65A C72U C77U, the nonsense suppression is reported as no more than 0.026. Work on U16G C83U yielded a nonsense suppression of 0.223. G18U U20C U76G showed a nonsense suppression of 0.264. With G18U A33U C82U A89C the nonsense suppression was no more than 0.026. Work on U16C U21A U22G yielded a nonsense suppression of 0.861. For U17A A87G, the nonsense suppression was 1.19. With U17A A23C C68G the nonsense suppression was no more than 0.026. With G19A A33U U71A the nonsense suppression was no more than 0.026. G15U U16A G59C G66C U70A C82G showed a nonsense suppression of no more than 0.026. Work on G15A G78A yielded a nonsense suppression of 0.0278. For U16G U17A G19A C27A, the nonsense suppression was no more than 0.026. With U17A A31G C72G U76A G78U the nonsense suppression was no more than 0.026. For U17G G19A, the nonsense suppression was 0.204. Work on U17G G19U yielded a nonsense suppression of 1.05. For U17C A87G, the nonsense suppression was 0.226. Variant U16C G73A has a nonsense suppression of 1.22. Work on U16C G28A yielded a nonsense suppression of 1.06. For U17A G18U, the nonsense suppression was no more than 0.026. For U17C U55C G59A G66C, the nonsense suppression was no more than 0.026. With U17A U70G the nonsense suppression was no more than 0.026. Variant G18C C27G G67A G69C has a nonsense suppression of 1.05. U16A G18U A24C U58G gave a nonsense suppression of no more than 0.026. U16C C82G gave a nonsense suppression of no more than 0.026. Work on U16C U76A A89U yielded a nonsense suppression of no more than 0.026. U16A gave a nonsense suppression of 1. U16G showed a nonsense suppression of 1. For U16C, the nonsense suppression was 0.862. Work on U16G G28U U35G G59A G85A yielded a nonsense suppression of no more than 0.026. In the case of U16A G59A, the nonsense suppression is reported as 0.32. Variant G18A U21G C34U has a nonsense suppression of no more than 0.026. G15A G26U U55A showed a nonsense suppression of no more than 0.026. Work on U17C C83U yielded a nonsense suppression of 0.191. U16G C27G showed a nonsense suppression of no more than 0.026. In the case of U16G A30C A31G U55A U57A, the nonsense suppression is reported as no more than 0.026. In the case of U17G A54G U55G, the nonsense suppression is reported as no more than 0.026. With U16G C82G the nonsense suppression was no more than 0.026. In the case of U17A U76C, the nonsense suppression is reported as 1.06. U17A C34U A74U gave a nonsense suppression of no more than 0.026. With U17G C64A the nonsense suppression was 0.0364. For U17G A33U U63G C68A U71G, the nonsense suppression was no more than 0.026. U16A A30G gave a nonsense suppression of 0.312. Variant U16G A30G C64G has a nonsense suppression of no more than 0.026. Work on U17G A33U U63C G65C yielded a nonsense suppression of no more than 0.026. With G15C G69U G73C the nonsense suppression was no more than 0.026. Work on G15A U22C yielded a nonsense suppression of 0.147. Work on A14U G85U G88U yielded a nonsense suppression of no more than 0.026. With U16A G19C U70G C72G the nonsense suppression was no more than 0.026. In the case of U17G A54G U57C, the nonsense suppression is reported as no more than 0.026. Variant U17C G28U A30C has a nonsense suppression of no more than 0.026. Variant U17G G66U G69A has a nonsense suppression of no more than 0.026. For U17A A23U G84A, the nonsense suppression was no more than 0.026. In the case of U17C G73A, the nonsense suppression is reported as 0.899. Work on G15C U17G G19C G25U yielded a nonsense suppression of no more than 0.026. Work on U16A U21G yielded a nonsense suppression of 0.752. U16A A62G U76G showed a nonsense suppression of no more than 0.026. U16C G61A U63A gave a nonsense suppression of 0.186. With G15U A23G G65C the nonsense suppression was no more than 0.026. In the case of G18A G73A, the nonsense suppression is reported as no more than 0.026. With U16C A30G the nonsense suppression was 1.17. With U17C U55C the nonsense suppression was 0.444. U16A G61A showed a nonsense suppression of 0.819. G18U G25A G78U showed a nonsense suppression of no more than 0.026. U16C U63C showed a nonsense suppression of 1.11. With G19A A54G G67A the nonsense suppression was no more than 0.026. G15U U35A U63C C68A showed a nonsense suppression of no more than 0.026. In the case of G15A U20G, the nonsense suppression is reported as 0.189. U16G C56A U58G A60C gave a nonsense suppression of no more than 0.026. Variant U17C U20G has a nonsense suppression of 1.25. With U16G U63A the nonsense suppression was 1.09. U17C A30G A31G showed a nonsense suppression of 0.0827. With U17A A33G the nonsense suppression was 0.104. Work on G18A A30U yielded a nonsense suppression of 0.0262. For G18A A30G, the nonsense suppression was 0.0263. U16C C68U showed a nonsense suppression of 1.03. U17C G28A G61C gave a nonsense suppression of 0.716. Variant G15C G25U has a nonsense suppression of no more than 0.026. Work on U16C U63C C79U yielded a nonsense suppression of 0.0784. With G18A U55A U58A the nonsense suppression was no more than 0.026. Work on U17A yielded a nonsense suppression of 0.937. Variant U17C has a nonsense suppression of 1.05. U17G gave a nonsense suppression of 0.999. Work on G15A A24C yielded a nonsense suppression of 0.0467. Work on U16C C27U yielded a nonsense suppression of 0.137. U16G U17C C72A gave a nonsense suppression of 0.27. Variant U17A A24C has a nonsense suppression of 0.902. U17A A24U showed a nonsense suppression of 0.2. With U17A A24G the nonsense suppression was 0.0262. G15C U22C G28C gave a nonsense suppression of no more than 0.026. In the case of G15A G26U, the nonsense suppression is reported as no more than 0.026. Variant U17C A62G U70C has a nonsense suppression of no more than 0.026. Variant U16G A60G has a nonsense suppression of 0.39. In the case of U16A A60G, the nonsense suppression is reported as 0.247. In the case of U17A C79A, the nonsense suppression is reported as no more than 0.026. G18C A24C A33U gave a nonsense suppression of no more than 0.026. A14U U71A showed a nonsense suppression of no more than 0.026. G15C G28U A62C G86C showed a nonsense suppression of no more than 0.026. U17G A23C gave a nonsense suppression of no more than 0.026. Work on U16C U22C G61C yielded a nonsense suppression of 0.207. G15U U70A G85U showed a nonsense suppression of no more than 0.026. For U17A C29U, the nonsense suppression was 1.15. With G15U C68U G78C C82G G84A the nonsense suppression was no more than 0.026. Work on U17G G28C yielded a nonsense suppression of 0.209. U17G G28A gave a nonsense suppression of 1.12. U17C G88U showed a nonsense suppression of no more than 0.026. U16C C83G G86A A87G gave a nonsense suppression of no more than 0.026. U17A A23C U71C gave a nonsense suppression of no more than 0.026. Variant U16C G32A G59A C82G has a nonsense suppression of no more than 0.026. In the case of U17A U22G, the nonsense suppression is reported as 1.03. G15A showed a nonsense suppression of 0.188. In the case of G15C G65A, the nonsense suppression is reported as no more than 0.026. In the case of G18U U76C G86U, the nonsense suppression is reported as no more than 0.026. Work on U16A U22C yielded a nonsense suppression of 1.08. G15A U21C C82A showed a nonsense suppression of no more than 0.026. Work on G15A A33G yielded a nonsense suppression of 0.0395. With G18C A54C G84U the nonsense suppression was no more than 0.026. In the case of G19A C34A G59A G73U C82U, the nonsense suppression is reported as no more than 0.026. With A14U G86A the nonsense suppression was no more than 0.026. Variant A14U G86C has a nonsense suppression of no more than 0.026. G15A U16A showed a nonsense suppression of 0.0275. U16G C34U showed a nonsense suppression of no more than 0.026. Work on U16C U17G yielded a nonsense suppression of 1.07. In the case of G18C A89G, the nonsense suppression is reported as no more than 0.026. U16A U76C gave a nonsense suppression of 1.19. In the case of U16G U76G G86C, the nonsense suppression is reported as no more than 0.026. With U17A U55C the nonsense suppression was 0.176. Work on U16A A31G G86U yielded a nonsense suppression of no more than 0.026. For G15U G19A A54U A62G C79A, the nonsense suppression was no more than 0.026. In the case of A14U U21A A24G A31C C56G G88A, the nonsense suppression is reported as no more than 0.026. Work on U17G G32U U55A U57C U76C yielded a nonsense suppression of no more than 0.026. G19A G26U C27G showed a nonsense suppression of no more than 0.026. Variant G15A U63G C75G has a nonsense suppression of no more than 0.026. In the case of G15U U55A, the nonsense suppression is reported as no more than 0.026. U16C C29U showed a nonsense suppression of 1.11. U17C A33G gave a nonsense suppression of 0.0608. In the case of U16G C29U A89C, the nonsense suppression is reported as no more than 0.026. Work on G15A A31G yielded a nonsense suppression of 0.0274. With U17G C75U A87G the nonsense suppression was 0.77. With G15A C81U the nonsense suppression was 0.0386.
